Test results from publication PMC3698492 (Scientific Reports, 2013).
pIC50: −log10 of the molar value.

What was measured:
[1] = system: Drosophila first instar larvae; experiment: Liquid food feeding assay; assay type: in vivo, Drosophila melanogaster; conditions: for dose-response verification: 14 secondary screen hits chosen for dose-response curve
Drosophila larvae [2] = experiment: Solid food feeding assay; assay type: in vivo, Drosophila melanogaster
Method in brief: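 Larvae aged 0–2 h were fed 17 h at 25°C and 70% humidity on cornmeal-agar-molasses food containing 0.05% bromophenol blue plus solvent or test compound. Individual larvae were imaged, and digestive-tract optical density was measured. Values were normalized to same-day solvent-treated larvae and reported as mean ± s.e.m.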

Drosophila larvae [3] = experiment: Larval locomotion; assay type: in vivo, Drosophila melanogaster
5-HT1A = biological target: T1, 5-HT1A (Drosophila melanogaster, UniProt P28285); experiment: Calcium imaging of receptor expressed in HEK-293T cells; assay type: cell-based; conditions: 100 μM metitepine; stated for all 5-HT receptors
T1 sequence (P28285 1-834): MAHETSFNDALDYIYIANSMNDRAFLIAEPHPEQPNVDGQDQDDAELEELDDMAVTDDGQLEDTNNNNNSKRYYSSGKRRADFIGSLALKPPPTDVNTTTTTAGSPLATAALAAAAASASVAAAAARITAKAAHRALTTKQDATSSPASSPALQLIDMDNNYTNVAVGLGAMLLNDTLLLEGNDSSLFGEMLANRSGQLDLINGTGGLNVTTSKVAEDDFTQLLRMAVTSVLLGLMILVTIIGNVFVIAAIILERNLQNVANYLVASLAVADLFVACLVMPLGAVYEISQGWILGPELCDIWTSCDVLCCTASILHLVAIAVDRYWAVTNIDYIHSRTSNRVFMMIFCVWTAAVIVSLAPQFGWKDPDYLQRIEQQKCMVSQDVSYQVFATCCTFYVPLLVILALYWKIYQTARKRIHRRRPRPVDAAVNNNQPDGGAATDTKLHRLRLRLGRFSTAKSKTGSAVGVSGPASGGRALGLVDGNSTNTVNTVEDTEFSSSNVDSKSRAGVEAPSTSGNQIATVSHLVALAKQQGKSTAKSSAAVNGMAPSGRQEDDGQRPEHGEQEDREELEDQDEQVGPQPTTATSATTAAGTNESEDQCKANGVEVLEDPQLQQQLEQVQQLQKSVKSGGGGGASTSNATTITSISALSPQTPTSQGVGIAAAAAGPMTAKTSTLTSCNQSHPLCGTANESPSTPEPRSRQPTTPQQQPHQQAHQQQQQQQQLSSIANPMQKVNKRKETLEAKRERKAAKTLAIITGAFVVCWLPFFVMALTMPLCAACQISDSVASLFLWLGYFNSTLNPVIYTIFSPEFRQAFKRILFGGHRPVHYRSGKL

5-HT1B = biological target: T2, 5-HT1B (Drosophila melanogaster, UniProt P28286); experiment: as above; assay type: cell-based
T2 sequence (P28286 1-617): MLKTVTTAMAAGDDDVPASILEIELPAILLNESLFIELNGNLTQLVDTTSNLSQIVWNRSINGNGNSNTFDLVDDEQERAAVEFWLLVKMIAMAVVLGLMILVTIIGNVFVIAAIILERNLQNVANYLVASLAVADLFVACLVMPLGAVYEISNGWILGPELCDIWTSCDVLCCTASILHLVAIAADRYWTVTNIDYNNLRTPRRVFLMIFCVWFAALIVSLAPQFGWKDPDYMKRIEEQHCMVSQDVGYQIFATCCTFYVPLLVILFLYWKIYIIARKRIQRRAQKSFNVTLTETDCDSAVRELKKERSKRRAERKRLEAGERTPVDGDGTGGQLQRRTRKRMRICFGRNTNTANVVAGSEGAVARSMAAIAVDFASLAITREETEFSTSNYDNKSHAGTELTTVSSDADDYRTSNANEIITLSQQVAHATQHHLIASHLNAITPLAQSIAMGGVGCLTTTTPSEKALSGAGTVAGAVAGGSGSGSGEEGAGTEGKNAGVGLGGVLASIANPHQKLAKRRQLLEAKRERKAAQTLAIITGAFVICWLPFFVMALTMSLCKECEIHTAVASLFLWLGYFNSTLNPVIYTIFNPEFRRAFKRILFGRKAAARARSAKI

5-HT2A = biological target: T3, 5-HT2A (Drosophila melanogaster, UniProt Q9VN38); experiment: as above; assay type: cell-based; conditions: 100 μM metitepine; stated for all 5-HT receptors
T3 sequence (Q9VN38 1-868): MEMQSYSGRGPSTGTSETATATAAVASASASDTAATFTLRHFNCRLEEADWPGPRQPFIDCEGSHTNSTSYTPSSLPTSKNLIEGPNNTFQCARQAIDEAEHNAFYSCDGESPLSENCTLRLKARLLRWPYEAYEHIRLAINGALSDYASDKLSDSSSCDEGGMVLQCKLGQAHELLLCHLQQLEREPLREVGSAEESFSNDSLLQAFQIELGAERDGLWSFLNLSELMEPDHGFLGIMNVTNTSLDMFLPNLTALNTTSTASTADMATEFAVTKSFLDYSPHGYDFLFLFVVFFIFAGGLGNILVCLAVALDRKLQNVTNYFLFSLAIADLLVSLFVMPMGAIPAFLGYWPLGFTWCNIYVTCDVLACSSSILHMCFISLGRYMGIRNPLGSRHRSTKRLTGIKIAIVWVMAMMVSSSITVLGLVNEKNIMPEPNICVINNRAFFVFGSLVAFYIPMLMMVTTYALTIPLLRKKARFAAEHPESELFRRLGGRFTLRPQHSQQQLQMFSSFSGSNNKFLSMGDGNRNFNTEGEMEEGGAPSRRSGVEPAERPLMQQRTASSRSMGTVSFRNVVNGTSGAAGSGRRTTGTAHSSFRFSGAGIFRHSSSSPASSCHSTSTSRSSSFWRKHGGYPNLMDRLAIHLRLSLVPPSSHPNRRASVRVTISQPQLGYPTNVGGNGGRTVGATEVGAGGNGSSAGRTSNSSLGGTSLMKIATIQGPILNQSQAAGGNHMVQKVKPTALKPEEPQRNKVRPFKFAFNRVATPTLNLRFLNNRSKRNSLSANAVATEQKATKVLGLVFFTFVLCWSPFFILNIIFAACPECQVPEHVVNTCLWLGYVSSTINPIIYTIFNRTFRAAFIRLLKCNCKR

5-HT2B = biological target: T4, 5-HT2B (Drosophila melanogaster, UniProt Q8INQ6); experiment: as above; assay type: cell-based; conditions: 100 μM metitepine; stated for all 5-HT receptors
T4 sequence (Q8INQ6 1-904): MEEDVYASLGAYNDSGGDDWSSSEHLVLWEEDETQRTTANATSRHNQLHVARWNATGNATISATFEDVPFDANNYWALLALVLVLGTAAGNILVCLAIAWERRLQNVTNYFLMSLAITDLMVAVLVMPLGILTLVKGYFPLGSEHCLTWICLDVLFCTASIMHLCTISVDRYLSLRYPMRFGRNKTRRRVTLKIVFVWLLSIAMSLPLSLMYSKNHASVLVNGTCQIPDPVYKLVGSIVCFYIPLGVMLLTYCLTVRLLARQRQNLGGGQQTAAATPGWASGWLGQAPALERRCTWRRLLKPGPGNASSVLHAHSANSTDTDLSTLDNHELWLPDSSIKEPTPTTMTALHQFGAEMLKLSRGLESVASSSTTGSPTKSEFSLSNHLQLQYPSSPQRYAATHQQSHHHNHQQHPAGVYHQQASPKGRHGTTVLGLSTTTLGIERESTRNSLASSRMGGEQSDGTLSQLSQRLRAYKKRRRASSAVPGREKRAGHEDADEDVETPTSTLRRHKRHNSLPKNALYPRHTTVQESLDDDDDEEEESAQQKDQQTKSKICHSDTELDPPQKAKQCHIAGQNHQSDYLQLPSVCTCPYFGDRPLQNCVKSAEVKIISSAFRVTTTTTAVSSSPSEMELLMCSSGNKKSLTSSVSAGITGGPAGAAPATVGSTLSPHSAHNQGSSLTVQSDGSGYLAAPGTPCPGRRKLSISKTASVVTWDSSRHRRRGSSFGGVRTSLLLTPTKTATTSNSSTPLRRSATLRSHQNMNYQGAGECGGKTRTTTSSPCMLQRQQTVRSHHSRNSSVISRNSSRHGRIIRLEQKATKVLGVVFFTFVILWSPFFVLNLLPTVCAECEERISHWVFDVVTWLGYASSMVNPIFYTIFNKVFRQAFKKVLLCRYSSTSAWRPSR

5-HT7 = biological target: T5, 5-HT7 (Drosophila melanogaster, UniProt P20905); experiment: as above; assay type: cell-based; conditions: 100 μM metitepine; stated for all 5-HT receptors
T5 sequence (P20905 1-564): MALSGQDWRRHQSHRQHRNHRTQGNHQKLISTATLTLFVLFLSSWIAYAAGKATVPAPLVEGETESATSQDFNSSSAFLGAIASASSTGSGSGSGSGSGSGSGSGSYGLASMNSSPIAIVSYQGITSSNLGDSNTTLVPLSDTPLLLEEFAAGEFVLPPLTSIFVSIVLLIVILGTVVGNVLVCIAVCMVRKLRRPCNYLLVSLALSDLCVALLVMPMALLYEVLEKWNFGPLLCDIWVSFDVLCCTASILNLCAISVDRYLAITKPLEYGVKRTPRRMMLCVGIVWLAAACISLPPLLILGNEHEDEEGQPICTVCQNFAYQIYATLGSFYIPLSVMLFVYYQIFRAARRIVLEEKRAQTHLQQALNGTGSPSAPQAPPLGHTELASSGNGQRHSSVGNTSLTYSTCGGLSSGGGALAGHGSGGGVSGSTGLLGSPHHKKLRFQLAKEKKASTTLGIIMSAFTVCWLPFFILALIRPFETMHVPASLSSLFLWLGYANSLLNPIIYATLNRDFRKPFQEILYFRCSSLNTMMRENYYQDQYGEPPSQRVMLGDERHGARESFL

HEK-293T cells = experiment: ATP control after metitepine treatment; assay type: cell-based; conditions: 100 μM metitepine; ATP activated all cells afterwards
C. elegans = conditions: different small molecule screen; cited from earlier work

Compound	food accumulation immediately after exposure ([1]; 0-h recovery)	dose-response verification [1]	anorectic effect 4 hours after treatment ([1]; 4 h recovery)	food intake 24 hours after treatment ([1]; 24 h recovery, rebound from drug-induced fasting)	threshold concentration for efficacy ([1]; liquid food with fluorescein, increasing effects at 50 and 100 μM)	duration of anorectic effect after treatment ([1]; recovery time course after metitepine treatment)	solid food accumulation in digestive tract (Drosophila larvae [2]; cornmeal-agar-molasses diet with bromophenol blue, 100 μM (Fig. 3a))	threshold efficacy dose (Drosophila larvae [2]; solid food with bromophenol blue, optical density of gut)	crawling speed (Drosophila larvae [3]; 100 μM in solid food, 17 hours, agar surface)	responses to 5-HT in presence of drug (5-HT1A)	pIC50 (5-HT1B)	responses to 5-HT in presence of drug (5-HT1B; 100 μM metitepine, stated for all 5-HT receptors)	responses to 5-HT in presence of drug (5-HT2A)	responses to 5-HT in presence of drug (5-HT2B)	responses to 5-HT in presence of drug (5-HT7)	cell survival after treatment (HEK-293T cells)	lifespan (C. elegans)	feeding in pilot screen ([1]; pilot screen, tested individually at 20 μg/ml, data not shown)	larval locomotion (Drosophila larvae [3]; at concentrations as low as 10 μM, data not shown)
CSc1ccc2c(c1)C(N1CCN(C)CC1)Cc1ccccc1S2 (centres unmarked) [Metitepine]	reduced food accumulation	showed reliable dose-dependent responses	not evident	ate significantly more	10 µM	2 h	accumulated less solid food	50 µM	crawled at the same speed as solvent treated controls	dramatically suppressed or completely abolished	4.24	dramatically suppressed or completely abolished	dramatically suppressed or completely abolished	dramatically suppressed or completely abolished	dramatically suppressed or completely abolished	did not kill the cells	extends lifespan	–	–
C[C@@H]1C[C@@H]([C@H](O)CC2CC(=O)NC(=O)C2)C(=O)[C@@H](C)C1 [cycloheximide]	–	–	–	–	–	–	–	–	–	–	–	–	–	–	–	–	–	inhibited feeding	–
COC(=O)[C@H]1[C@H]2C[C@@H]3c4[nH]c5cc(OC)ccc5c4CCN3C[C@H]2C[C@@H](OC(=O)c2cc(OC)c(OC)c(OC)c2)[C@@H]1OC [Reserpine]	–	showed reliable dose-dependent responses	–	–	–	–	–	–	–	–	–	–	–	–	–	–	–	–	dramatically reduced larval locomotion
